Source: ChEMBL document CHEMBL4145534, “Computer-aided insights into receptor-ligand interaction for novel 5-arylhydantoin derivatives as serotonin 5-HT7 receptor agents with antidepressant activity” (Eur J Med Chem, 2018)

What was measured:
[1] = target: D(2) dopamine receptor (Homo sapiens, UniProt P14416); test: Displacement of [3H]-raclopride from human D2L receptor expressed in HEK293 cell membranes after 1 hr by Microbeta scintillation counting method
[2] = target: T1, 5-hydroxytryptamine receptor 1A (Homo sapiens, UniProt P08908); test: Displacement of [3H]-8-OH-DPAT from human 5HT1AR expressed in HEK293 cell membranes after 1 hr by Microbeta scintillation counting method
T1 sequence (P08908 whole entry): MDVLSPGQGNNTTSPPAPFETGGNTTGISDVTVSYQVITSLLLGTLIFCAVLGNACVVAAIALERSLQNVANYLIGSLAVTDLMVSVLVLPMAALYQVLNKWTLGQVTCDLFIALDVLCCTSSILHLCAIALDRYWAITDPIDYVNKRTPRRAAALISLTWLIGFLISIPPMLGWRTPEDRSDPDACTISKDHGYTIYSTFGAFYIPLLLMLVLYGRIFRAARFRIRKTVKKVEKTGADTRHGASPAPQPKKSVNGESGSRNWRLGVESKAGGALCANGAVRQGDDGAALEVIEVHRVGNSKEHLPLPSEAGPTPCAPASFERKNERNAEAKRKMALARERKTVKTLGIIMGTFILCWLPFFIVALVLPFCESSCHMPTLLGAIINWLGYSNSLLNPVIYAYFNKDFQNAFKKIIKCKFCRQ

[3] = target: 5-hydroxytryptamine receptor 7 (Homo sapiens, UniProt P34969); test: Displacement of [3H]-5-CT from human 5HT7BR expressed in HEK293 cell membranes after 1 hr by Microbeta scintillation counting method
[4] = target: T2, Adrenergic receptor alpha-1 (Rattus norvegicus, UniProt P15823+P23944+P43140); test: Displacement of [3H]-prazosin from alpha1-adrenergic receptor in rat brain cortex after 30 mins by Microbeta scintillation counting method
T2 sequence (P15823 whole entry): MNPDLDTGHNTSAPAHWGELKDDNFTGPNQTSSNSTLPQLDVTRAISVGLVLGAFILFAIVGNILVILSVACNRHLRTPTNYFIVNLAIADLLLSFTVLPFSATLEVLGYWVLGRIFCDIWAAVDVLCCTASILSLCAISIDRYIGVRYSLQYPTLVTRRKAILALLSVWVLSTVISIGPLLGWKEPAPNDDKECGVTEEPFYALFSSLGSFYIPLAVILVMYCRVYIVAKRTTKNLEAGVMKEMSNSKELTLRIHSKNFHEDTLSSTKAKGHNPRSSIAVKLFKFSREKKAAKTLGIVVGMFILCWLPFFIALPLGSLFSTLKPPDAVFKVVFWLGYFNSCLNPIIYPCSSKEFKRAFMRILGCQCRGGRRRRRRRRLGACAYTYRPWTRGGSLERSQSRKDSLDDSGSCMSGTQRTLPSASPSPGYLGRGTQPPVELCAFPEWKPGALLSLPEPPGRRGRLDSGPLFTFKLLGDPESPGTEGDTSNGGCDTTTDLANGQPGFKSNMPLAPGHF
T2 sequence (P23944 whole entry): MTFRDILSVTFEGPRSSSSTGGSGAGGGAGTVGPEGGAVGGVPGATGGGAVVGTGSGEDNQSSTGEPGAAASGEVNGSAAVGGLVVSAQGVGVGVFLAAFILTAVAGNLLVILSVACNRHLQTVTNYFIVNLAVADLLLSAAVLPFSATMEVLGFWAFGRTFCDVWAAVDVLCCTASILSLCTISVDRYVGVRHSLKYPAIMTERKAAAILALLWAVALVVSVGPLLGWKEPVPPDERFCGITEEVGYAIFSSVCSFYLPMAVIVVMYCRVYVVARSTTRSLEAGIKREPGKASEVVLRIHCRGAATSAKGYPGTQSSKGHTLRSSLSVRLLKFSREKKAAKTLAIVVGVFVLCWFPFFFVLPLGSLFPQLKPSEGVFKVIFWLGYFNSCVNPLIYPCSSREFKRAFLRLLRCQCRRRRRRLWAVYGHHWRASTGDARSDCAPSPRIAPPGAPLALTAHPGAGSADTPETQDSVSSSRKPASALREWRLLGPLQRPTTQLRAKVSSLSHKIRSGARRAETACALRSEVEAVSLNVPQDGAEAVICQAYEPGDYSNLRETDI
T2 sequence (P43140 whole entry): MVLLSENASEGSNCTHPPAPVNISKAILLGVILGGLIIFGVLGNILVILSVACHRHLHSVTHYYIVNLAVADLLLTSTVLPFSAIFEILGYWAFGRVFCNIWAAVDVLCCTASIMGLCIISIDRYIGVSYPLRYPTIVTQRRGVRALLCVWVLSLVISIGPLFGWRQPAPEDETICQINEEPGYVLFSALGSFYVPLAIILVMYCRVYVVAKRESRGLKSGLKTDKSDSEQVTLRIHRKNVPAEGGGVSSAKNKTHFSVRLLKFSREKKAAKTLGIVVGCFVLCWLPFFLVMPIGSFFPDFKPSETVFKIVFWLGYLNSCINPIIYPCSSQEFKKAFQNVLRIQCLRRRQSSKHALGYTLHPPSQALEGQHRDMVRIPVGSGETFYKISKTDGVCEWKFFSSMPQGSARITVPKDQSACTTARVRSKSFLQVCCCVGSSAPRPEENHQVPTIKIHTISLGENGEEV

[5] = target: Beta-1 adrenergic receptor (Rattus norvegicus, UniProt P18090); test: Displacement of [3H]-CGP-12177 from beta1-adrenergic receptor in rat brain cortex after 1 hr by Microbeta scintillation counting method
[6] = test system: Mus musculus; test: Antidepressant like activity in Swiss albino mouse assessed as immobility time at 5 mg/kg, ip administered 60 mins prior to test and measured last 4 mins of 6 mins test by forced swimming test (reference value: 159.78 to 183.56 secs); type: functional
[7] = test system: Mus musculus; test: Antidepressant like activity in Swiss albino mouse assessed as immobility time at 10 mg/kg, ip administered 60 mins prior to test and measured last 4 mins of 6 mins test by forced swimming test (reference value: 159.78 to 183.56 secs); type: functional
[8] = test system: Mus musculus; test: Antidepressant like activity in Swiss albino mouse assessed as immobility time at 20 mg/kg, ip administered 60 mins prior to test and measured last 4 mins of 6 mins test by forced swimming test (reference value: 159.78 to 183.56 secs); type: functional
[9] = test system: Mus musculus; test: Anxiolytic-like activity in Swiss albino mouse assessed as number of punished crossings at 10 mg/kg, ip administered 60 mins prior to test and measured post 3 secs of electric shock by four-plate test (reference value: 3.8 to 4 /min); type: functional
[10] = test system: Mus musculus; test: Anxiolytic-like activity in Swiss albino mouse assessed as number of punished crossings at 20 mg/kg, ip administered 60 mins prior to test and measured post 3 secs of electric shock by four-plate test (reference value: 3.8 to 4 /min); type: functional
[11] = test system: Mus musculus; test: Anxiolytic-like activity in Swiss albino mouse assessed as number of punished crossings at 40 mg/kg, ip administered 60 mins prior to test and measured post 3 secs of electric shock by four-plate test (reference value: 3.8 to 4 /min); type: functional
[12] = test system: Mus musculus; test: Antidepressant like activity in Swiss albino mouse assessed as decrease in immobility time at 20 mg/kg, ip administered 60 mins prior to test and measured last 4 mins of 6 mins test by forced swimming test relative to control; type: functional; design: scale not given: the % may be the effect or the level left
[13] = test system: Mus musculus; test: Effect on spontaneous locomotor activity in Swiss albino mouse at 20 mg/kg, ip administered 60 mins prior to test and measured for 3 to 6 mins; type: ADME, organism-based; conditions: in vivo
Procedure, shortened: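 Male Swiss Albino mice given compound or vehicle (1% Tween 80, 10 ml/kg) i.p. 60 min before test. Each mouse placed alone in a cage for 30 min habituation. Ambulation (photobeam channel crossings) then recorded over a 3–6 min session. Means ± SEM.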

[14] = organism: Homo sapiens; test: Selectivity ratio of Ki for human D2L receptor expressed in HEK293 cell membranes to Ki for human 5HT7BR expressed in HEK293 cell membranes; type: cell-based
Procedure, shortened: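 Membranes from HEK293 cells stably expressing human 5-HT1A, 5-HT7b or D2L receptors. Buffers all 50 mM Tris HCl with 4 mM MgCl2 and 0.1% ascorbate. 5-HT1A: 0.1 mM EDTA, 10 µM pargyline, 2.5 nM [3H]-8-OH-DPAT, room temperature. 5-HT7b: 10 µM pargyline, 0.8 nM [3H]-5-CT, 37°C. D2L: EDTA, NaCl, KCl, CaCl2, 2.5 nM [3H]-raclopride, 37°C. Incubation 1 h; nonspecific binding 10 µM 5-HT (haloperidol for D2L). Seven concentrations (10^-10–10^-4 M) in triplicate; filtration; Ki by Cheng-Prusoff; at least two experiments.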

[15] = target: T3, Adrenergic receptor alpha-2 (Rattus norvegicus, UniProt P22086+P19328+P22909); test: Displacement of [3H]-clonidine from alpha2-adrenergic receptor in rat brain cortex after 30 mins by Microbeta scintillation counting method
T3 sequence (P22086 whole entry): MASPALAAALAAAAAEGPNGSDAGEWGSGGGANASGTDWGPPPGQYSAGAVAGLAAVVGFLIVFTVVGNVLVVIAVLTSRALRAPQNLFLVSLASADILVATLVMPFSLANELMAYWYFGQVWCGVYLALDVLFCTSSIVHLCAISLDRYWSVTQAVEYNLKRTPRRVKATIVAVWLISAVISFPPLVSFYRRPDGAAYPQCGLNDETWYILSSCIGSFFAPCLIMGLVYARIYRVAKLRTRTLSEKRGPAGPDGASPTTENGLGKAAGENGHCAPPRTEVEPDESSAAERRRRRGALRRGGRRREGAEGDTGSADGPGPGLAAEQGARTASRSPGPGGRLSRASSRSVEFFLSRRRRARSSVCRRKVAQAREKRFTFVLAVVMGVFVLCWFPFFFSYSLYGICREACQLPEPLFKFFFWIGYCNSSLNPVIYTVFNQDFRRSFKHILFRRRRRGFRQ
T3 sequence (P19328 whole entry): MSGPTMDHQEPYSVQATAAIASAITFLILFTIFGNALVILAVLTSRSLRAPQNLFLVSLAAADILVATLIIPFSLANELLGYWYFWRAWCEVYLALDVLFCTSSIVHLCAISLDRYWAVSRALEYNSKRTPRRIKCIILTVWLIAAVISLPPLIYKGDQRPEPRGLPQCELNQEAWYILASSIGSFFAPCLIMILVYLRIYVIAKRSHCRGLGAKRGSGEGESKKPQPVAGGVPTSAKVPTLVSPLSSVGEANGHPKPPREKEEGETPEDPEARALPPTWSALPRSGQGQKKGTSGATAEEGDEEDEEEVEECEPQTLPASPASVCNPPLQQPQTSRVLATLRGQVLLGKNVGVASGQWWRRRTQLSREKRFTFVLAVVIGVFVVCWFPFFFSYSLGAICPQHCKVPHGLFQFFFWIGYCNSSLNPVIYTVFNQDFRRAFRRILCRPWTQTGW
T3 sequence (P22909 whole entry): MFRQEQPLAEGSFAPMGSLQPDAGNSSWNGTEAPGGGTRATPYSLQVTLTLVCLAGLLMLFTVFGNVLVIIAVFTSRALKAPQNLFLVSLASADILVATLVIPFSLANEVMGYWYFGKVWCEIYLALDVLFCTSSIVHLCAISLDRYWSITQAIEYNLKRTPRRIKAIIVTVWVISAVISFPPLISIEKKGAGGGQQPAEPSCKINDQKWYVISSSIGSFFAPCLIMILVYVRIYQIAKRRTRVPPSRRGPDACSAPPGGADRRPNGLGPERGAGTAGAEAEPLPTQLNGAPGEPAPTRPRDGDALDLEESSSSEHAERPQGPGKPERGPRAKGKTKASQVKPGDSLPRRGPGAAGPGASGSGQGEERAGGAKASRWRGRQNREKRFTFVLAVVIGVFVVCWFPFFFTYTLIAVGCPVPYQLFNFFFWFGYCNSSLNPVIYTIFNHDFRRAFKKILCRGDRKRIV

Sequence of 5-hydroxytryptamine receptor 7 (P34969 whole entry): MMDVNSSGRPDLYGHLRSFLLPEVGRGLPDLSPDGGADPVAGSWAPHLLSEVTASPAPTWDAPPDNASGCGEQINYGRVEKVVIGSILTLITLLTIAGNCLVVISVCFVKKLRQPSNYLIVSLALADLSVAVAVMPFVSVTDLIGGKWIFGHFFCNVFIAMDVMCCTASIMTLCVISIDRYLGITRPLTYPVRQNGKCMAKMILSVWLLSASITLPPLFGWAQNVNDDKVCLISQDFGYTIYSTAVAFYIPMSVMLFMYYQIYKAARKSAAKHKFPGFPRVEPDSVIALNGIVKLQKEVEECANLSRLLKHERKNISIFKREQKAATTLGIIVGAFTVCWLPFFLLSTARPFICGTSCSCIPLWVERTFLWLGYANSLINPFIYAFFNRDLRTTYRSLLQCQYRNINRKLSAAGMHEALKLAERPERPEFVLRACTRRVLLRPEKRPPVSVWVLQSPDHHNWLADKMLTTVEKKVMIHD
Sequence of D(2) dopamine receptor (P14416 whole entry): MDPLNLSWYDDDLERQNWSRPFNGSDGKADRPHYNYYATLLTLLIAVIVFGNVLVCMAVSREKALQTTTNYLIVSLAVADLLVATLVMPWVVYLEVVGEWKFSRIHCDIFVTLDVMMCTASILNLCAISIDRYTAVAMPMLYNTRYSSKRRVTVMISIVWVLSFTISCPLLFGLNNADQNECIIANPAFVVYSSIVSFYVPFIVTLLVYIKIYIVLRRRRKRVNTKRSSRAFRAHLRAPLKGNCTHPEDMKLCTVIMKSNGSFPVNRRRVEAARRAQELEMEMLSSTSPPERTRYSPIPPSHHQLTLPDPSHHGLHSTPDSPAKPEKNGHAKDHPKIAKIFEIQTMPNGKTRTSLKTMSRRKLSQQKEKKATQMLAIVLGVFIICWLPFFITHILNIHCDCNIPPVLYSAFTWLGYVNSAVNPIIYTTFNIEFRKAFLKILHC
Sequence of Beta-1 adrenergic receptor (P18090 whole entry): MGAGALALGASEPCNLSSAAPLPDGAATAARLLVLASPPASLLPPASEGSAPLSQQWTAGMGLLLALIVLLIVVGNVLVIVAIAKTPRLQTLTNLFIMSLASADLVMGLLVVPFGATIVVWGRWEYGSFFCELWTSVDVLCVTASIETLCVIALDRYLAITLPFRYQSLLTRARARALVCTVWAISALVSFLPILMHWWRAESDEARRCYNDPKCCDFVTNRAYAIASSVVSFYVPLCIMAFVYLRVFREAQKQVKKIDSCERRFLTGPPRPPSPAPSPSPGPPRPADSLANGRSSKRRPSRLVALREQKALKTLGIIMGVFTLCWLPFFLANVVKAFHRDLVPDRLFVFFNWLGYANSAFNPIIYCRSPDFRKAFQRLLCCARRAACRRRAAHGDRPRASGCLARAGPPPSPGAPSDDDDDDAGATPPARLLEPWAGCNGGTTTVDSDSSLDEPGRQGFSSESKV

SMILES | Ki [1] [nM] | Ki [2] [nM] | Ki [3] [nM] | Ki [4] [nM] | Ki [5] [nM] | Time [6] [s] | Time [7] [s] | Time [8] [s] | Activity [9] [min⁻¹] | Activity [10] [min⁻¹] | Activity [11] [min⁻¹] | Activity [12] [%] | Activity [13] | Ratio Ki [14] | Ki [15] [nM]
CC1(c2ccccc2)NC(=O)N(CC(O)CN2CCN(c3ccccc3C#N)CC2)C1=O.Cl (racemic) | 1690 | 585 | 12 | 278 | > 10000 | 141.22 | 134.57 | 34.44 | 3.3 | 4.9 | 5.2 | 80 | Non-Toxic | 140 to 190 | 
COc1ccccc1N1CCN(CC(O)CN2C(=O)NC(c3ccccc3)(c3ccccc3)C2=O)CC1 (racemic) | 497 | 197 | 566 |  |  |  |  |  |  |  |  |  |  |  | 
CCOc1ccccc1N1CCN(CC(O)CN2C(=O)NC(C)(c3ccccc3)C2=O)CC1.Cl (racemic) | 303 | 190 | 6 | 500 | > 10000 |  |  |  |  |  |  |  |  |  | > 5000
COc1ccccc1N1CCN(CC(O)CN2C(=O)NC(C)(c3ccc(C)cc3)C2=O)CC1 (racemic) | 876 | 184 | 50 |  |  |  |  |  |  |  |  |  |  |  | 
CC1(c2ccc(Cl)cc2)NC(=O)N(CC(O)CN2CCN(C(c3ccccc3)c3ccccc3)CC2)C1=O.Cl (racemic) | 601 | 99 | 8 | 530 |  |  |  |  |  |  |  |  |  |  | > 10000
